ChEMBL document CHEMBL2346594, “Synthesis and evaluation of an imidazole derivative-fluorescein conjugate” (Bioorg Med Chem, 2013)
Activity calls are given as the source filed them. No cut-off for these calls is given here.

Key:
SJSA-1 [1] = assay: Antiproliferative activity against human SJSA1 cells expressing wild type p53 after 5 days by MTS assay; assay type: functional, cell-based
Summary of the method: (§1)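 Cells (wild-type or mutant p53) grown in recommended medium with 10% FBS at 37 °C under 5% CO2. Compounds were kept as 1 mmol/L DMSO stocks. Cells were seeded in 96-well plates and treated with serial concentrations (highest 10 µM) for 5 days, then read by MTS. Viability is % of untreated controls, mean SD, n = 4.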

Homo sapiens = organism: Homo sapiens; assay: Antiproliferative activity against human MDA-MB-435S cells harboring p53 mutant at 10 uM after 5 days by MTS assay; assay type: functional, cell-based; summary of the method: as §1
HeLa = assay: Antiproliferative activity against human HeLa cells harboring p53 mutant at 10 uM after 5 days by MTS assay; assay type: functional, cell-based; summary of the method: as §1
SW480 = assay: Antiproliferative activity against human SW480 cells harboring p53 mutant at 10 uM after 5 days by MTS assay; assay type: functional, cell-based; summary of the method: as §1
HCT-116 [2] = assay: Antiproliferative activity against human HCT116 cells expressing wild type p53 after 5 days by MTS assay; assay type: functional, cell-based; summary of the method: as §1
RKO = assay: Antiproliferative activity against human RKO cells expressing wild type p53 after 5 days by MTS assay; assay type: functional, cell-based; summary of the method: as §1
SJSA-1 [3] = assay: Cellular uptake in human SJSA1 cells expressing wild type p53 at 1 to 5 uM after 1 hr by fluorometric analysis; assay type: ADME, cell-based; settings: sjsa-1, 1 h
Summary of the method: (§2)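 SJSA-1 or HCT116 cells were plated at 400,000/well and attached for 24 h. Fluorescein conjugate or free FAM was added at final 1 and 5 µM for 1 h at 37 °C, with DMSO and medium-only controls. Cells were washed three times in warm PBS, scraped and counted. About 10,000 cells/well were read by fluorescence at 485/520 nm; 3 runs per sample.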

HCT-116 [4] = assay: Cellular uptake in human HCT116 cells expressing wild type p53 at 1 to 5 uM after 1 hr by fluorometric analysis; assay type: ADME, cell-based; settings: hct-116, 1 h; summary of the method: as §2
SJSA-1 [5] = assay: Cellular uptake in human SJSA1 cells expressing wild type p53 at 5 uM after 1 hr by fluorometric analysis in presence of nutlin-glycine; assay type: ADME, cell-based; settings: sjsa-1, 1 h
HCT-116 [6] = assay: Cellular uptake in human HCT116 cells expressing wild type p53 at 5 uM after 1 hr by fluorometric analysis in presence of nutlin-glycine; settings: hct-116, 1 h

Drug uptake (SJSA-1 [3])	Drug uptake (HCT-116 [4])	Drug uptake (SJSA-1 [5])	Drug uptake (HCT-116 [6])	SMILES	Activity (SJSA-1 [1])	Activity (Homo sapiens)	Activity (HeLa)	Activity (SW480)	Activity (HCT-116 [2])	Activity (RKO)
				COc1ccc(C2=N[C@@H](c3ccc(Cl)cc3)[C@@H](c3ccc(Cl)cc3)N2C(=O)N2CCNC(=O)C2)c(OC(C)C)c1 (relative stereo)	Dose-dependent effect	inactive	inactive	inactive	Dose-dependent effect	Dose-dependent effect
Active	Active	Not Active	Not Active	CCOc1cc(OC)ccc1C1=N[C@@H](c2ccc(Br)cc2)[C@@H](c2ccc(Br)cc2)N1C(=O)N1CCN(CCOC(=O)CNC(=O)c2ccc(C(=O)O)c(-c3c4ccc(=O)cc-4oc4cc(O)ccc34)c2)CC1 (relative stereo)						
				CCOc1cc(OC)ccc1C1=N[C@@H](c2ccc(Br)cc2)[C@@H](c2ccc(Br)cc2)N1C(=O)N1CCN(CCOC(=O)CN)CC1 (relative stereo)	Dose-dependent effect	inactive	inactive	inactive	Dose-dependent effect	Dose-dependent effect
